Compound activity deposited in PubChem by Broad Institute.
Shown are actives, neighbours in structure and some others; about 1.6% of the full set was active somewhere.
SR-BI DiI-HDL act = activators of SR-BI mediated DiI-HDL uptake, primary screen, ldlA[mSR-BI] CHO cells, DiI fluorescence | AID 504775, 2011 | actives 0.096% (n = 320,000) | 3 h; 100 = double the neutral-control signal | activation, % at 12.5 µM;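 active = mean replicate activation of at least 60% and every replicate at or above 60%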;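 also: 0% = median plate neutral-control signal and 100% = twice that signal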
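Test system: SR-BI-overexpressing, LDLR-lacking CHO cells; Medium: Ham's F12 with 0.5% BSA, HEPES 25 mM, pH 7.4; Schedule: 3 h, 37 °C; Technique: bottom-read fluorescence, 550/595 nm.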
S100A4 MyoIIA = inhibitors of S100A4-myosin IIA peptide binding, primary screen, biochemical, fluorescence polarization, TAMRA-MyoIIA peptide | AID 652163, 2013 | actives 0.14% (n = 360,000) | Protein S100-A4 (Homo sapiens), P26447 | inhibition, % at 10.7 µM;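 active = mean inhibition of at least 70% across replicates, with every replicate also reaching that level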
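assay system = human S100A4 monomer with TAMRA-labelled myosin IIA peptide | also added = labelled myosin peptide probe, 5 nM | incubation = 5 min between mix addition and reading | control set = DMSO and TFP controls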
SR-BI HDL uptake = inhibitors of SR-BI mediated HDL lipid uptake, primary screen, ldlA[mSR-BI] cells, fluorescence, single point. Scavenger receptor class B member 1 (Mus musculus), Q61009. ldlA[mSR-BI] CHO cells, DiI-HDL uptake fluorescence, 3 h. inhibition, % at 12.5 µM. actives 0.96% (n = 320,000). AID 488896, 2010;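 active = mean replicate inhibition of at least 70% and a set share of replicates each scoring 70 or more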;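 also: 0% = median of neutral control wells and 100% = median of positive control wells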
dFosB act = activators of delta FosB homodimer, primary screen, biochemical, fluorescence polarization, TAMRA-CDK5 oligo, single point; Protein FosB (Mus musculus), P13346; purified delta FosB; percent of positive-control signal above neutral wells; activation, % at 25 µM; actives 0.99% (n = 340,000); AID 493131, 2011;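 active = mean activation above about 17%, with every replicate also reaching it, limit read from the data, passing the limit was not always enough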
RAD54 inh = inhibitors of human RAD54 branch migration, primary screen, biochemical, fluorescence, single point. DNA repair and recombination protein RAD54-like (Homo sapiens), Q92698. RAD54 Holliday junction branch migration, FAM/BHQ fluorescence. inhibition, % at 10.4 µM. actives 0.14% (n = 360,000);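 active = mean normalized replicate activity at least 40 and at least half of replicates scoring 40 or more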;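 also: 0% = median of neutral control wells and 100% = median of positive control wells; inhibitors cause a drop in the FAM fluorescence signal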
PvdQ acylase = P. aeruginosa PvdQ acylase inhibitors, primary screen, biochemical, fluorescence, plate reader and imaging, single point. purified PvdQ acylase. inhibition, % at 10 µM. PvdQ acylase [Pseudomonas aeruginosa LESB58]. actives 0.063% (n = 340,000); in the data active = inhibition above about 30%, passing the limit was not always enough;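 also: 0% = vehicle neutral wells and 100% = reference inhibitor wells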
* hit, by the source's call; . = no result given.

SMILES	SR-BI DiI-HDL act	S100A4 MyoIIA	SR-BI HDL uptake	dFosB act	RAD54 inh	PvdQ acylase
CCCNC(=O)N1CC[C@@H]2[C@@H](CO)N(C)c3ccc(-c4ccc(F)cc4)cc3[C@@H]21	.	93*	.	.	9	.
CCOC(=O)c1ccc(-c2ccc(/C=N/NC(=O)c3cncc(Br)c3)o2)cc1	.	-3	.	.	-11	.
COc1cc(/C=N/NC(=O)c2ccncc2)ccc1OC(=O)c1cc(OC)c(OC)c(OC)c1	-77	2	77*	-8	-11	-8
CC1=Nc2ccccc2/C1=C/c1nc(-c2ccc(C)s2)oc1O	-103	30	103*	-5	.	-7
Cc1cc(NC(=O)c2cc(F)c(F)cc2Cl)no1	1	-1	-1	1	.	92*
O=C(Nc1cccc(Cl)c1)Nc1nc(-c2ccccc2)cs1	-76	1	76*	0	.	-7
COCC(=O)Nc1ccc2c(c1)OC[C@@H](C)N(Cc1cccnc1)C[C@@H](C)[C@H](OC)CN(C)C2=O	.	6	.	.	.	.
Cc1ccc(NC(=O)C2CCCN(S(=O)(=O)c3c(C)noc3/C=C/N(C)C)C2)c(C)c1 (stereo unspecified)	-33	-3	33	-1	-7	-6
C[C@H](CO)N1C[C@H](C)[C@@H](CN(C)C(=O)Nc2cccc3ccccc23)Oc2ccc(NC(=O)CCC(F)(F)F)cc2CC1=O	.	7	.	.	11	.
CO[C@@H]1CN(C)C(=O)c2ccc(NC(=O)C3CCC3)cc2OC[C@@H](C)N(Cc2ccncc2)C[C@@H]1C	.	4	.	.	1	.
CCC1CN(C(=O)NCc2ccc(C)cc2)c2cc(C)ccc2O1 (stereo unspecified)	-78	-3	78*	-10	-19	-14
COc1cc2sc3cc(NCc4ccc(C)o4)ccc3c(=O)c2cc1OC	-80	-1	80*	1	11	-4
O=C(NN=Cc1ccccc1OC(F)F)c1ccc(NS(=O)(=O)c2cccs2)cc1	-82	-3	82*	-2	-3	-16
Cc1ccc(-c2csc(=Nc3cccnc3)n2CCCN2CCCC2=O)cc1C	74*	.	-74	-8	.	6
COc1ccc(C)cc1NC(=O)c1ccc(OCc2c(C)noc2C)cc1	-71	-5	71*	-2	.	4
Cc1ccccc1COn1nnc2ccc(S(=O)(=O)N3CCOCC3)cc21	11	0	-11	-2	.	0
COc1ccc(C=C(c2ccc(OC)cc2)c2ccc(OC)cc2)cc1	-72	.	72*	-14	-9	-28
COc1ccccc1-c1ccc([C@@H]2[C@@H](CO)N(C(=O)C3CCOCC3)[C@H]2C#N)cc1	.	-5	.	.	12	.
CN1CCN(c2ccc(NC(=O)c3cc4ccccc4o3)cc2)CC1	-19	-3	19	-5	-3	-3
O=C(NNC(=O)c1cc2ccccc2cc1O)NC1CCCCC1	-115	0	115*	7	12	-10
C[C@@H]1CN([C@H](C)CO)S(=O)(=O)c2ccc(-c3ccccc3)cc2O[C@@H]1CN(C)S(C)(=O)=O	.	-2	.	.	-5	.
COc1ccc(/C=C2\SC(=N)N(c3ccc(F)cc3)C2=O)cc1OC	-42	2	42	45*	.	-14
COc1cccc(CC(=O)Nc2ccccc2C(=O)N2CCOCC2)c1	71*	.	-71	5	.	-5
COc1cccc(S(=O)(=O)Nc2ccc3c(c2)[C@@H]2C[C@H](CC(=O)N[C@@H](C)c4ccccc4)O[C@@H](CO)[C@@H]2O3)c1	.	5	.	.	-4	.
C[C@@H]1CCCCO[C@@H](CN(C)Cc2ccc3c(c2)OCO3)[C@H](C)CN([C@H](C)CO)C(=O)c2cc(N(C)C)ccc2O1	.	3	.	.	-1	.
Cc1cc(C)n(-c2ccc(C(=O)Nc3cccc([N+](=O)[O-])c3)cc2)n1	-80	1	80*	-11	.	-4
